NR2E3 ag-1: inhibitors of NR2E3-RetCOR corepressor binding, primary screen, NR2E3 agonist project, biochemical, TR-FRET, GST-NR2E3, biotin-RetCOR; inhibition of corepressor binding, % at 4.78 µM; 1536-well; 320,000 tested, 0.12% active; Photoreceptor-specific nuclear receptor (Homo sapiens), Q9Y5X4; AID 2300, 2010;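 active means percent inhibition above the cutoff of mean plus 3 SD of all tested compounds, set per screening campaign, cut at about 20% in these data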;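 further: 0% = DMSO wells and 100% = biotin wells as full block of FRET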
Target sequence (Q9Y5X4 whole entry, looked up): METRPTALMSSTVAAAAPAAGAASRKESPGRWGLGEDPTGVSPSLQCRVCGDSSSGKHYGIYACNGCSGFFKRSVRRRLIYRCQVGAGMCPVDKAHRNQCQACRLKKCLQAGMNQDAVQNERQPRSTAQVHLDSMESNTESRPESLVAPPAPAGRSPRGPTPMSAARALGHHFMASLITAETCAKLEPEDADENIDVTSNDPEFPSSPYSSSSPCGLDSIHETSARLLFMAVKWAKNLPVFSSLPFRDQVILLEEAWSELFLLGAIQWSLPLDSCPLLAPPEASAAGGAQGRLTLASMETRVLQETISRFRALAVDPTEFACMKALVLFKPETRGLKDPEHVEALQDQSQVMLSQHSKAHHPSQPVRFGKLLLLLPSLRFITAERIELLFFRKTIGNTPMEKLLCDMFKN
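Test system: GST-NR2E3 and biotin-RetCOR proteins | Quantity: 1.35 nM GST-tagged NR2E3 final | Medium: Tris pH 7.5 | Also added: 7 nM biotin-RetCOR | Dosing: Compound at 4.8 µM, single dose | Timing: 5 h at 4 °C | Detection: Time-resolved FRET | Read-out basis: Percent inhibition | Benchmarks: Biotin wells as high control, 0.6% DMSO wells as low control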
NR2E3 ag-2: NR2E3 agonists in two-hybrid cells, primary screen, cell-based, luminescence, CHO-S, Gal4-NCOR/VP16-NR2E3; inhibition of corepressor binding, % at 3.98 µM; luciferase; AID 602229, 2012; 360,000 tested, 0.35% active; Photoreceptor-specific nuclear receptor (Homo sapiens), Q9Y5X4;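 active means inhibition above the mean of all tested compounds plus 3 SD, cut at about 70% in these data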;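 further: 0% = DMSO with NR2E3 transfected cells and 100% = cells lacking NR2E3 construct; higher means lower luciferase signal from less NR2E3 corepressor binding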
Myeloid diff 2: induction of myeloid progenitor differentiation, primary screen, cell-based, flow cytometry, MLPCN library | ER-HoxA9 myeloid progenitors, lysozyme-GFP differentiation | calls only at 10 µM | 360,000 tested, 1% active | AID 624256, 2012;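 active means normalized GFP-positive differentiation at or above the plate's own cutoff, the solvent-only control mean plus 3 SD; inconclusive means no clear call, values can overlap the other calls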;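 further: cells exposed to compound for four days before flow analysis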
GAA850 FXN act: FXN promoter activators, primary screen, cell-based, luciferase luminescence, HEK293 lucGAA850. HEK293 lucGAA850 FXN promoter luciferase reporter, 24 h; percent of 10 µM SAHA response. activation, % at 6 µM. 360,000 tested, 0.56% active. AID 540364, 2011;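 active means activation above the average of all compounds screened plus 3 SD, cutoff fixed separately per campaign, cut at about 7.5% in these data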;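 further: 0% = DMSO wells and 100% = 10 µM SAHA wells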
T cell modulator: modulators of CD8 T cell-vesicle binding, primary screen, mouse 2C CD8+ T cells, flow cytometry | 2C CD8+ T cell-vesicle binding; hits give low values | response (vesicle binding), % at 7 µM | 330,000 tested, 0.068% active | AID 2052, 2009;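 active means response, share of CD8 T cells binding vesicles, and their 90th percentile fluorescence all below set limits, cut at about 80% in these data, passing the limit was not always enough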;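 further: values below 100% mean blocked vesicle binding to the CD8+ T cells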
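Material: 2C TCR transgenic mouse naive CD8+ T cells, MACS-purified. Also added: QL9-charged Drosophila Ld/ICAM-1/B7-1 vesicles. Timing: binding 1.5 h at 37 °C. Measured by: high-throughput flow cytometry with anti-B7-1 and anti-CD8 staining. Read-out: percent CD8+ FL2 mean versus row control. Controls: Unloaded micro-vesicles (low), QL9 vesicles with 0.7% DMSO (high).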
NR2E3 ag confirm: NR2E3 agonist confirmation in cells, cell-based, luminescence, CHO-S two-hybrid. shares compounds with NR2E3 ag-2. CHO-S mammalian two-hybrid NR2E3-NCOR, luciferase luminescence. inhibition, % at 3.98 µM. 2,300 tested, 51% active;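 active means average inhibition above a cutoff equal to the mean inhibition of all tested compounds plus one SD, cut at about 70% in these data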;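 further: 0% = DMSO in NR2E3 cells and 100% = DMSO in cells lacking NR2E3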
VP16 counter: GAL4-VP16 reporter modulators, confirmation, counter-screen for NR2E3 agonist project, cell-based, luminescence, CHO-S, high throughput | shares compounds with NR2E3 ag-2 | CHO-S GAL4-VP16 luciferase reporter | inhibition, % at 3.98 µM | 2,300 tested, 29% active | AID 624379, 2012;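 active means mean inhibition above a cutoff equal to the average over all tested compounds plus one standard deviation, cut at about 70% in these data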;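 further: luciferase from a UAS reporter driven by GAL4-VP16 transactivation; 0% = DMSO with VP16-transfected cells and 100% = DMSO with cells lacking VP16; higher means less reporter light so more repression of VP16 activity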
Active calls of the source: *; i = inactive; ? = inconclusive; nt = no result shown; + = active, no number. A selection: hits, their analogues and other compounds. The true share with any hit is near 2%.

SMILES	NR2E3 ag-1	NR2E3 ag-2	Myeloid diff 2	GAA850 FXN act	T cell modulator	NR2E3 ag confirm	VP16 counter
N#CC(C(=S)Nc1ccccc1)c1nc2ccccc2[nH]1 (configuration not stated)	3	78*	i	2	i	-12	-15
COc1cccc(CN(C)C(=O)c2cccc(S(=O)(=O)N3CCN(Cc4ccccc4)CC3)c2)c1OC	nt	63	i	-3	nt	66	46
CCCCn1c(O)c2n(c1=O)Cc1ccccc1N=C2c1ccc(OC)cc1	nt	-6	i	nt	nt	nt	nt
COc1cccc(COc2ccccc2C2Nc3ccc(Br)cc3C(=O)N2NC(=O)c2ccncc2)c1 (configuration not stated)	3	48	i	0	106	65	30
Nc1ccc2c(c1)C(=O)c1cc(N)c(Cl)cc1-2	nt	9	?	0	nt	nt	nt
Cc1ccc(C(=O)Nc2cccc(C(=O)NCc3ccco3)c2)cc1	0	56	i	1	201	19	-4
O=C(Nc1cccc2ccccc12)c1ccc([N+](=O)[O-])o1	-1	8	nt	-1	148	nt	nt
COc1ccccc1CNC(=O)C[C@H]1CC[C@@H]2[C@H](COC[C@H](O)CN2Cc2ccc3c(c2)OCO3)O1	nt	nt	i	nt	nt	nt	nt
CCCCOP(=O)(c1ccc(N(C)C)cc1)C(O)c1ccc(N(C)C)cc1 (configuration not stated)	-2	11	i	1	181	nt	nt
Cc1nc2c(C(=O)NCCC(C)C)c[nH]n2c(=O)c1Cc1ccccc1F	-1	100*	i	-4	785	86*	58
O=C(c1cc(S(=O)(=O)N2CCOCC2)ccc1Cl)N1CCC(Cc2ccccc2)CC1	-2	57	i	1	359	27	7
CC(C)C[C@@H](CN1CCC[C@@H]1CN1C(=S)NC[C@@H]1Cc1ccc(O)cc1)N1C[C@H](Cc2ccc(O)cc2)N(CC2CCCCC2)C1=S	nt	54	i	nt	nt	14	19
COc1ccccc1CNc1nc(Nc2ccccc2OC)c2sccc2n1	nt	57	i	1	nt	54	43
Cc1ccc(CNC(=O)N2CCN(S(=O)(=O)c3ccccc3)CC2)cc1	0	-19	i	0	148	nt	nt
O=C1C=CC(O)(c2cc(=O)c3c(O)cc(O)cc3o2)C=C1	2	48	?	-11	175	-54	-40
Cc1ccc(N2CC(C(=O)Nc3nccs3)CC2=O)cc1Cl (configuration not stated)	2	48	i	1	248	59	21
N#C/C(=N\Nc1cccc(C(F)(F)F)c1)C(=O)c1csc(-c2cccnc2)n1	-1	77*	i	0	261	94*	77*
Cc1ccc(S(=O)(=O)N2[C@@H](c3ccc(Cl)cc3)C(C(=O)O)=CC[C@H]2c2ccc(C(C)C)cc2)cc1	1	70	i	-1	620	87*	48
Clc1ccc2c(NCc3ccco3)ncnc2c1	1	54	i	1	257	45	43
COc1cccc(-c2cnc3c(NC(C)=O)cc(-c4ccsc4)cn23)c1	nt	-14	i	2	nt	nt	nt
O=C(c1cccc(S(=O)(=O)N2CCN(c3ccc(F)cc3)CC2)c1)N1CCCCCCC1	0	52	i	2	220	43	43
COc1ccccc1Cc1c(-c2ccc(C#N)cc2)nc2ccc(C)cn12	nt	-55	i	nt	nt	nt	nt
CCN1C(=O)C(O)(C2COC(C)(C)CC2=O)c2ccccc21 (configuration not stated)	3	6	i	0	453	nt	nt
O=C(NCC(c1ccco1)N1CCCC1)c1ccc(Cl)c(S(=O)(=O)N2CCc3ccccc32)c1 (configuration not stated)	1	61	+	-4	108	50	50
CCn1c(SCC(=O)Nc2ccccc2OC)nc2ccccc2c1=O	0	16	i	3	405	nt	nt
SMILES	NR2E3 ag-1	NR2E3 ag-2	Myeloid diff 2	GAA850 FXN act	T cell modulator	NR2E3 ag confirm	VP16 counter
O=C(Nc1ccccc1C(=O)Nc1nnc(C(F)(F)F)s1)c1ccccc1Cl	2	100*	i	-5	218	101*	93*
Cc1cccc(N2CCN(C(=O)CSCc3c(C)noc3C)CC2)c1C	0	68	i	-4	508	87*	68
CCOC(=O)c1cnc(-n2nc(C)cc2C)nc1Nc1ccc(OC)cc1	-6	17	i	-1	894	nt	nt
CCCCCCn1cc(CN2CC(N3CCN(CCO)CC3)CS2(=O)=O)nn1 (configuration not stated)	nt	-6	i	nt	nt	nt	nt
Cc1ccc2ccc3ccc(C)nc3c2n1	3	92*	?	-7	181	40	28
COc1cnc(-c2ccccn2)nc1Sc1c(Cl)cccc1Cl	1	91*	i	0	535	24	3
O=S(=O)(c1ccc(Cl)cc1)N1CCN(c2ncnc3sccc23)CC1	nt	95*	i	1	107	94*	72*
CCOC(=O)c1ccc(NC(=O)c2ncn3c2C(=O)NC[C@H]3C)cc1	nt	-11	i	4	nt	nt	nt
CC1(C(=O)Nc2cccc3cccnc23)CCN1Cc1ccccc1OC(F)F (configuration not stated)	nt	7	i	4	nt	nt	nt
CC(C)Nc1ncnc2c1ncn2[C@H]1CN(Cc2ccc(-c3ccccc3)cc2)C[C@@H](CO)O1	nt	73*	i	-1	nt	70	52
Cc1ccccc1Nc1c(-c2ccccn2)nc2ccccn12	-2	76*	i	-7	265	35	2
CC(=O)N1CCCC(C(=O)c2ccc(Oc3ccccc3)cc2)C1 (configuration not stated)	4	-36	i	2	478	nt	nt
O=C(NC(Nc1nc2ccc([N+](=O)[O-])cc2s1)(C(F)(F)F)C(F)(F)F)c1cccnc1	0	101*	i	-12	144	98*	89*
CCN(C(=O)COC(=O)CCCOc1ccc(Cl)cc1C)c1c(N)n(Cc2ccccc2)c(=O)[nH]c1=O	nt	-5	i	0	nt	nt	nt
CCCCn1nc(C(=O)NCC(c2cccs2)N2CCOCC2)c2ccccc2c1=O (configuration not stated)	4	28	i	1	510	nt	nt
